Bioassay records from PubChem.
Cl transport mod = KCC2 (human) Cl- transport modulation; 190,000 tested, 2.2% active; Q9H2X9; B-score of Tl+ flux slope (higher = more flux/activation; lower = inhibition) at 10 µM; KCC2 cells, thallium flux FluoZin-2 fluorescence;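 active means thallium flux slope and its plate-corrected score both differing from the plate sample mean at a set confidence after two filtering rounds, in either direction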;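 further: slope of fluorescence scaled to starting intensity during 10 to 20 s after thallium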
KCNQ1 act = potentiates or activates the human KCNQ1 potassium channel. P51787. CHO-K1 KCNQ1, thallium flux FluxOR fluorescence; stronger effect = higher value. B-score at 10 µM. 310,000 tested, 0.35% active. AID 2648;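 active means fluorescence ratio B-score, a plate-corrected score, at least three library SD, with initial intensity B-score within 5 SD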
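assay system = KCNQ1-transfected CHO-K1 cells | medium = assay buffer with matched DMSO | probe or stimulus = depolarizing K+/Tl+ stimulus, K2SO4 and Tl2SO4 each 12.5 mM in 5x stock | dosing = single dose | incubation = dye 90 min, compound 20 min, room temperature | detection = kinetic FluxOR fluorescence, 10 s baseline plus 110 s post-stimulus | evaluation = ratio B score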
KCNK9 block = inhibitors of human KCNK9 two-pore domain potassium channel; HEK293 KCNK9, FluxOR thallium flux fluorescence; stronger effect = lower value; B-score at 10 µM; 310,000 tested, 1.2% active;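 active means ratio B-score over 3 SD below the library mean, with starting fluorescence within 5 SD of its mean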;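 further: negative B-score means less thallium flux so channel inhibition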
Target sequence (Q9NPC2 whole entry, looked up, the tested form may be a part): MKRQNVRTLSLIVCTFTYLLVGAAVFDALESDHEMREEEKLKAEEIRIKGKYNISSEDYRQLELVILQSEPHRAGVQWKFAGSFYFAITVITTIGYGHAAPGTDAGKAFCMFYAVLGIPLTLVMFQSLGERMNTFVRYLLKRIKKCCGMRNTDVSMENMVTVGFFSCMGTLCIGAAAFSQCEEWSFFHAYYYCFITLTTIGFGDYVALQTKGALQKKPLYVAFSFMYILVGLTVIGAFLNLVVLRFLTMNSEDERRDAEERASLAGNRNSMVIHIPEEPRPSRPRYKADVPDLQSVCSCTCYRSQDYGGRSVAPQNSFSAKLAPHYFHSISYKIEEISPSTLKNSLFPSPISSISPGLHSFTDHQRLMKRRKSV
KCNK3 block = human KCNK3 channel inhibition, primary screen. O14649. CHO-KCNK3 thallium flux, FluxOR fluorescence; stronger effect = lower value. B-score at 10 µM. 340,000 tested, 0.84% active. AID 602410;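 active means B-score under library mean minus 4 SD, starting fluorescence ratio at most library mean plus 5 SD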;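 further: more negative B-score means stronger inhibition of thallium flux through KCNK3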
Target sequence (O14649 whole entry, looked up): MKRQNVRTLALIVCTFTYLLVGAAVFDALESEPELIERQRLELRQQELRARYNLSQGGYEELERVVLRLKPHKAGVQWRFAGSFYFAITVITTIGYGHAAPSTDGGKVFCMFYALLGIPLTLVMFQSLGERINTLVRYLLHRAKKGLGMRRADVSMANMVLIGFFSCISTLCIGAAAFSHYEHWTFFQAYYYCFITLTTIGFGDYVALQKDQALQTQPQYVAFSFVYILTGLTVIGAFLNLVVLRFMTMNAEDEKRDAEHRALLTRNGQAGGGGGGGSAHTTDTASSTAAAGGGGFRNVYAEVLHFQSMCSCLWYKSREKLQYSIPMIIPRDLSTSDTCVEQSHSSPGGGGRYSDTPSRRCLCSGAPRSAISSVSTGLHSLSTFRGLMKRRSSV
hERG rescue = shields human hERG channel from block by proarrhythmic agents; CHO-hERG, FluxOR thallium flux, dofetilide IC70 present; activation (rescue from dofetilide block), less the hit threshold, % at 10 µM; 310,000 tested, 0.51% active; AID 1511;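 active means activation above the mean of controls blocked by dofetilide plus 5 SD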;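 further: thallium influx through hERG after potassium depolarization seen as dye fluorescence rise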
KCNQ1 inh = blocks the human KCNQ1 potassium channel. P51787. CHO-K1 KCNQ1, FluxOR thallium flux fluorescence; stronger effect = higher value. B-score at 10 µM. 310,000 tested, 1.3% active;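 active means compounds whose thallium flux B-score, printed positive for inhibition, exceeds three library SD while starting fluorescence stays within three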;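 further: channel opened by potassium depolarization with thallium stimulus after 20 min compound exposure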
KCC2 sec1 = confirmation of human KCC2 transport modulators; shares compounds with Cl transport mod; HEK293-KCC2, thallium flux, FluoZin2 fluorescence; stronger effect = higher value; normalised thallium flux (F/F0 slope) at 10 µM; 3,700 tested, 15% active;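 active means thallium flux slope above the same plate's solvent-only control mean plus 3 SD; inconclusive means the two replicate wells disagree; inactive means no significant difference from solvent-only control wells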
KCC2 bumet counter = thallium flux persisting under bumetanide in KCC2 cells, counter-screen secondary assay | shares compounds with Cl transport mod | HEK293-KCC2 + bumetanide/ouabain, thallium flux FluoZin2; stronger effect = higher value | normalized thallium flux at 10 µM | 3,700 tested, 49% active | AID 1714;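 active means thallium entry rate above the same plate's blocked-transporter control wells by more than 3 SD; inconclusive means the two repeat wells disagree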;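 further: raw slope of fluorescence over initial fluorescence between 10 and 20 s after thallium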
KCC2 secondary2 = confirmation of human KCC2 transport modulators; shares compounds with Cl transport mod; HEK293-KCC2, thallium flux FluoZin2 fluorescence; actives lie on both sides; F/F0 rise rate, 10–20 s post-thallium; normalized thallium flux at 10 µM; 3,700 tested, 23% active;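 active means thallium flux slope more than 3 SD above or below the plate's solvent-only control mean, mostly below; inconclusive means the two repeat wells disagreed; inactive means no significant shift from solvent-only controls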;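 further: raw slope with 0.1% DMSO as baseline and bumetanide as block control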
HEK counter1 = parental HEK flux effect, counter-screen; 3,700 tested, 46% active; shares compounds with Cl transport mod; thallium flux rate (normalised fluorescence) at 10 µM; AID 1716; HEK293 parental cells, thallium flux FluoZin2, ouabain; baseline-ratio fluorescence slope, 10–20 s after thallium;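 active means thallium flux rate significantly above the same plate's solvent-only control wells, beyond their mean plus 3 SD; inconclusive means the two replicate wells gave conflicting results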
KCC2 retest ouab = modulates human KCC2 on retest with ouabain; shares compounds with Cl transport mod; HEK293-KCC2, thallium flux FluoZin2 fluorescence; bidirectional: low = inhibitor, high = activator; raw Tl+ flux slope (below DMSO = inhibition, above = activation) at 10 µM; 3,700 tested, 48% active;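 active means thallium flux slope beyond 3 SD from same-plate DMSO control mean in most replicates, usually higher, sometimes lower; inconclusive means repeat tests gave conflicting results; inactive means no significant difference from controls in most replicates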;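 further: slope of initial-normalized fluorescence between seconds 10 and 20 after thallium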
HEK counter2 = acts in parental HEK cells, second KCC2 counter-screen | shares compounds with Cl transport mod | HEK293 parental, thallium flux FluoZin-2 fluorescence slope | thallium flux slope at 10 µM | 3,700 tested, 33% active;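 active means thallium flux slope above the same plate's solvent-control mean plus 3 SD in both duplicate wells; inconclusive means duplicate wells that disagreed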;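 further: run without ouabain in cells lacking the KCC2 cotransporter; slope of fluorescence scaled to its starting value between 10 and 20 s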
Active calls of the source: *; i = inactive; ? = inconclusive; · = no result shown. Sampled rows, rich in hits. Any-hit rate of the full collection: about 4.1%.

SMILES	Cl transport mod	KCNQ1 act	KCNK9 block	KCNK3 block	hERG rescue	KCNQ1 inh	KCC2 sec1	KCC2 bumet counter	KCC2 secondary2	HEK counter1	KCC2 retest ouab	HEK counter2
O=S(=O)(NCCc1ccccc1F)c1cccc(S(=O)(=O)N2CCOCC2)c1	·	i	i	i	-8	i	0.0061	0.0054	0.026*	0.0072	?	0.01
O=C1c2ccccc2C(=O)N1Cc1cccnc1	-5.4*	i	i	i	-5	i	0.0084	0.0058	0.031	0.0072	0.021	?
Nc1ncnc2c1ncn2C1C=C(CO)C(O)C1O (configuration not stated)	·	·	·	i	·	·	·	·	·	·	·	·
CC1(C)C2CCC1(CS(=O)(=O)NCc1ccc(C(F)(F)F)cc1)C(=O)C2 (configuration not stated)	·	i	i	i	-1	i	·	·	·	·	·	·
CC(=O)Nc1ccc(NC(=O)c2ccc(CSc3ccccc3)o2)cc1	-4.1*	i	i	i	-12	i	0.0062	0.0072	0.025*	0.0071	0.015*	?
S=c1[nH]nc(Nc2cccc(Cl)c2)s1	-5.8*	i	i	i	-11	i	0.0061	0.0051	0.02*	0.0082	?	0.012
COc1ccc(S(=O)(=O)N2CCN(Cc3cccc(Cl)c3)CC2)cc1	-1.4	i	i	i	-2	i	·	·	·	·	·	·
CCc1ccc(S(=O)(=O)NCCc2csc(-c3cccnc3)n2)s1	-1.2	i	i	i	-9	i	·	·	·	·	·	·
COC(=O)C1=C(C)N=C2SC(C#N)=C(N)N2C1c1cccc(OC)c1 (configuration not stated)	-0.066	i	i	i	-11	i	·	·	·	·	·	·
Cn1nc(N)c2c(-c3ccccc3)c(C#N)c(N)nc21	1.2	i	i	i	-7	i	·	·	·	·	·	·
Cc1ccc(NC(=O)CN(C)C(=O)c2cc(-c3ccccc3)nn2-c2ccccc2)cc1	·	·	·	i	·	·	·	·	·	·	·	·
CC(C)Oc1ccc(CN2CCC(n3nccc3NC(=O)CCc3ccccc3)CC2)cc1	·	i	i	i	-14	i	·	·	·	·	·	·
C/C=C(\C)C(=O)OC1CC(C)(C)C[C@H]2C3=CC[C@@H]4[C@@]5(C)CCC(O[C@@H]6O[C@@H](C(=O)O)[C@@H](O)C(O[C@@H]7OC[C@H](O)[C@@H](O)[C@@H]7O[C@@H]7OC(CO)C(O)[C@@H](O)[C@@H]7O)C6O[C@@H]6OC(CO)C(O)C(O)C6O)[C@@](C)(CO)[C@@H]5CC[C@]4(C)[C@]3(C)CC(O)[C@@]12CO (some centres not stated)	·	·	·	i	·	·	·	·	·	·	·	·
COc1cc(C(=O)NC(=S)NNC(=O)c2ccc3c(c2)OCO3)cc(OC)c1OC	5.1*	i	i	i	-12	i	0.01	0.013*	0.033	?	?	0.011
C=CCn1c(O)c(N=NC(=S)Nc2ccc(OC)cc2)c2ccccc21	53*	17*	i	i	3	i	0.0065	0.061*	0.064*	0.059*	0.058*	0.05*
Cc1ccc(/C=N/N2CCN(Cc3ccccc3)CC2)o1	0.042	i	i	i	1	i	·	·	·	·	·	·
O=C(Cc1ccc(Cl)cc1)NNC(=S)NC(=O)c1cccs1	29*	i	i	i	-11	i	0.0084	0.045*	0.037*	0.034*	0.037*	0.027*
O=C1C=C(c2cccc3c2sc2ccccc23)C[C@@H](c2ccc(F)cc2)C1	·	·	·	i	·	·	·	·	·	·	·	·
Oc1[nH]c2ccccc2c1/C=N/c1nccs1	15*	i	i	i	-12	i	0.013*	0.023*	0.035	?	?	?
CC1OC(O[C@H]2CC[C@]3(C)C4C=C[C@]56OC[C@@]7(CC[C@@H](C)[C@H](C)C75)[C@H](O)C[C@@]6(C)[C@]4(C)CC[C@H]3C2(C)C)C(OC2OC(CO)C(O)C(O)C2OC2OCC(O)C(O)C2O)C(O)C1O (some centres not stated)	39*	i	i	·	-45	i	0.013*	0.046*	0.032	0.0085	?	0.01
FC(F)(F)c1nc2ccccc2nc1N/N=C\c1ccccc1	·	i	i	i	-5	i	0.0073	0.0059*	0.03	0.0086	0.02	0.012
CCN(C(=O)CSc1cc(C)c2ccccc2n1)C1CCS(=O)(=O)C1 (configuration not stated)	-0.18	i	i	i	-7	i	·	·	·	·	·	·
OC[C@H]1O[C@@](CO)(O[C@H]2O[C@H](CO)[C@@H](O)[C@H](O)[C@H]2O)[C@@H](O[C@H]2O[C@H](CO)[C@@H](O)[C@H](O)[C@H]2O)[C@@H]1O	·	·	·	i	·	·	·	·	·	·	·	·
Cc1ccc(S(=O)(=O)N(C)C)cc1NC(=O)COc1ccccc1C(=O)Nc1ccccc1	·	i	i	i	-9	i	·	·	·	·	·	·
O=S1(=O)C=C(SCc2cccc(Cl)c2)Nc2ccccc21	-3.4*	i	i	i	-2	i	?	0.0054	0.03	0.0072	0.016*	0.01
SMILES	Cl transport mod	KCNQ1 act	KCNK9 block	KCNK3 block	hERG rescue	KCNQ1 inh	KCC2 sec1	KCC2 bumet counter	KCC2 secondary2	HEK counter1	KCC2 retest ouab	HEK counter2
COc1cc(C(=O)NCC2CCCO2)cc(Br)c1OCc1ccccc1 (configuration not stated)	·	·	·	i	·	·	·	·	·	·	·	·
O=C(Nc1ccccc1Cl)N1CCN(c2ccc3nnc(-c4ccc(F)cc4)n3n2)CC1	-3.9*	i	i	i	-18	i	0.0092	0.0072	0.03	0.0093*	0.019	0.01
Cc1ccc(Nc2nc3ccccc3c(=O)s2)cc1C	17*	i	i	i	-4	i	0.0072	0.031*	0.043*	0.026*	0.039*	0.028*
O=C(/C=N/NC(=O)c1ccccc1Br)c1ccccc1	8*	i	i	i	-5	i	0.0068	0.019*	0.031	0.02*	?	0.018*
NC(=S)N=Nc1c(O)n(CCCl)c2ccc(Cl)cc12	16*	i	i	i	1	i	0.0075	0.041*	?	0.036*	0.047*	0.024*
Cc1cc(C)c(S(=O)(=O)N2CCOCC2)c(C)c1N(C)S(=O)(=O)c1ccccc1	·	i	i	i	-16	i	·	·	·	·	·	·
C=CCN(CC=C)c1ncnc2[nH]ncc12	·	·	·	i	·	·	·	·	·	·	·	·
